# Measured values from ChEMBL document CHEMBL1150393, “Evaluation of radiolabeled (hetero)aromatic analogues of N-(2-diethylaminoethyl)-4-iodobenzamide for imaging and targeted radionuclide therapy of melanoma” (J Med Chem, 2008).
# Legend:
# Settings in all cases: in vivo
# [1] = Ratio of drug level in tumor to liver of C57BL/6 mouse bearing mouse B16-F0 cells at 0.74 to 0.92 MBq, iv after 1 hr; assay type: ADME, organism-based
# Outline: (§1)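 Tumour and organ radioactive concentrations came from whole-body cryosection counting (40 µm slices, eight per mouse, two mice per time) after tail-vein injection of the [¹²⁵I]-labelled compound (0.1 µmol) into male C57BL6 mice bearing s.c. B16-F0 melanoma. Each value is the ratio of the tumour concentration to the organ concentration.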
# Liver [2] = assay: Biodistribution in liver of C57BL/6 mouse bearing mouse B16-F0 cells at 0.74 to 0.92 MBq, iv after 3 hrs; assay type: ADME, organism-based
# Outline: (§2)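 Male C57BL6 mice with s.c. left-flank B16-F0 melanoma (5 × 10⁵ cells in PBS). Two mice per time point frozen in liquid nitrogen after CO₂ sacrifice. Eight 40 µm whole-body cryosections per mouse read by multiwire proportional counter. cpm/mm² converted to kBq/g and expressed as %ID/g.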
# Lung [3] = assay: Biodistribution in lung of C57BL/6 mouse bearing mouse B16-F0 cells at 0.74 to 0.92 MBq, iv after 6 hrs; assay type: ADME, organism-based; outline: as §2
# [4] = Biodistribution in Stomach content of C57BL/6 mouse bearing mouse B16-F0 cells at 0.74 to 0.92 MBq, iv after 72 hrs; assay type: ADME, organism-based; outline: as §2
# [5] = Biodistribution in intestinal content of C57BL/6 mouse bearing mouse B16-F0 cells at 0.74 to 0.92 MBq, iv after 3 hrs; assay type: ADME, organism-based; outline: as §2
# [6] = Biodistribution in intestinal content of C57BL/6 mouse bearing mouse B16-F0 cells at 0.74 to 0.92 MBq, iv after 1 hr; assay type: ADME, organism-based; outline: as §2
# Liver [7] = assay: Biodistribution in liver of C57BL/6 mouse bearing mouse B16-F0 cells at 0.74 to 0.92 MBq, iv after 1 hr; assay type: ADME, organism-based; outline: as §2
# Brain [8] = assay: Biodistribution in brain of C57BL/6 mouse bearing mouse B16-F0 cells at 0.74 to 0.92 MBq, iv after 1 hr; assay type: ADME, organism-based; outline: as §2
# [9] = Biodistribution in tumor of C57BL/6 mouse bearing mouse B16-F0 cells at 0.74 to 0.92 MBq, iv after 1 hr; assay type: ADME, organism-based, Neoplasm
# Outline: (§3)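 [¹²⁵I]-labelled compound given iv by tail vein (0.1 µmol per mouse) to male C57BL6 mice bearing s.c. B16-F0 flank tumours (5 × 10⁵ cells in PBS). Two mice per time point were killed by CO₂, frozen in liquid nitrogen and cut into 40 µm cryosections, eight slices per mouse. Slice radioactivity was read on a multiwire proportional counter, converted to kBq/g and reported as %ID/g.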
# Lung [10] = assay: Biodistribution in lung of C57BL/6 mouse bearing mouse B16-F0 cells at 0.74 to 0.92 MBq, iv after 1 hr; assay type: ADME, organism-based; outline: as §2
# Lung [11] = assay: Biodistribution in lung of C57BL/6 mouse bearing mouse B16-F0 cells at 0.74 to 0.92 MBq, iv after 3 hrs; assay type: ADME, organism-based; outline: as §2
# Liver [12] = assay: Biodistribution in liver of C57BL/6 mouse bearing mouse B16-F0 cells at 0.74 to 0.92 MBq, iv after 6 hrs; assay type: ADME, organism-based; outline: as §2
# [13] = Biodistribution in intestinal content of C57BL/6 mouse bearing mouse B16-F0 cells at 0.74 to 0.92 MBq, iv after 6 hrs; assay type: ADME, organism-based; outline: as §2
# [14] = Ratio of drug level in tumor to liver of C57BL/6 mouse bearing mouse B16-F0 cells at 0.74 to 0.92 MBq, iv after 6 hrs; assay type: ADME, organism-based; outline: as §1
# [15] = Biodistribution in gall bladder of C57BL/6 mouse bearing mouse B16-F0 cells at 0.74 to 0.92 MBq, iv after 6 hrs; assay type: ADME, organism-based; outline: as §2
# Thyroid gland [16] = assay: Biodistribution in thyroid of C57BL/6 mouse bearing mouse B16-F0 cells at 0.74 to 0.92 MBq, iv after 1 hr; assay type: ADME, organism-based; outline: as §3
# [17] = Biodistribution in intestinal content of C57BL/6 mouse bearing mouse B16-F0 cells at 0.74 to 0.92 MBq, iv after 24 hrs; assay type: ADME, organism-based; outline: as §2
# [18] = Ratio of drug level in tumor to lung of C57BL/6 mouse bearing mouse B16-F0 cells at 0.74 to 0.92 MBq, iv after 3 hrs; assay type: ADME, organism-based; outline: as §1
# [19] = Biodistribution in Stomach content of C57BL/6 mouse bearing mouse B16-F0 cells at 0.74 to 0.92 MBq, iv after 3 hrs; assay type: ADME, organism-based; outline: as §2
# Spleen [20] = assay: Biodistribution in spleen of C57BL/6 mouse bearing mouse B16-F0 cells at 0.74 to 0.92 MBq, iv after 1 hr; assay type: ADME, organism-based; outline: as §3
# [21] = Biodistribution in gall bladder of C57BL/6 mouse bearing mouse B16-F0 cells at 0.74 to 0.92 MBq, iv after 3 hrs; assay type: ADME, organism-based; outline: as §2
# [22] = Ratio of drug level in tumor to brain of C57BL/6 mouse bearing mouse B16-F0 cells at 0.74 to 0.92 MBq, iv after 3 hrs; assay type: ADME, organism-based; outline: as §1
# Brain [23] = assay: Biodistribution in brain of C57BL/6 mouse bearing mouse B16-F0 cells at 0.74 to 0.92 MBq, iv after 3 hrs; assay type: ADME, organism-based; outline: as §2
# Thyroid gland [24] = assay: Biodistribution in thyroid of C57BL/6 mouse bearing mouse B16-F0 cells at 0.74 to 0.92 MBq, iv after 72 hrs; assay type: ADME, organism-based; outline: as §3
# Brain [25] = assay: Biodistribution in brain of C57BL/6 mouse bearing mouse B16-F0 cells at 0.74 to 0.92 MBq, iv after 6 hrs; assay type: ADME, organism-based; outline: as §2
# Pancreas [26] = assay: Biodistribution in pancreas of C57BL/6 mouse bearing mouse B16-F0 cells at 0.74 to 0.92 MBq, iv after 6 hrs; assay type: ADME, organism-based; outline: as §2
# Pancreas [27] = assay: Biodistribution in pancreas of C57BL/6 mouse bearing mouse B16-F0 cells at 0.74 to 0.92 MBq, iv after 3 hrs; assay type: ADME, organism-based; outline: as §2
# [28] = Ratio of drug level in tumor to brain of C57BL/6 mouse bearing mouse B16-F0 cells at 0.74 to 0.92 MBq, iv after 6 hrs; assay type: ADME, organism-based; outline: as §1
# Liver [29] = assay: Biodistribution in liver of C57BL/6 mouse bearing mouse B16-F0 cells at 0.74 to 0.92 MBq, iv after 24 hrs; assay type: ADME, organism-based; outline: as §2
# Lung [30] = assay: Biodistribution in lung of C57BL/6 mouse bearing mouse B16-F0 cells at 0.74 to 0.92 MBq, iv after 24 hrs; assay type: ADME, organism-based; outline: as §2
# Spleen [31] = assay: Biodistribution in spleen of C57BL/6 mouse bearing mouse B16-F0 cells at 0.74 to 0.92 MBq, iv after 24 hrs; assay type: ADME, organism-based; outline: as §3
# [32] = Ratio of drug level in tumor to lung of C57BL/6 mouse bearing mouse B16-F0 cells at 0.74 to 0.92 MBq, iv after 24 hrs; assay type: ADME, organism-based; outline: as §1
# Kidney = assay: Biodistribution in kidney of C57BL/6 mouse bearing mouse B16-F0 cells at 0.74 to 0.92 MBq, iv after 24 hrs; assay type: ADME, organism-based; outline: as §2
# Spleen [33] = assay: Biodistribution in spleen of C57BL/6 mouse bearing mouse B16-F0 cells at 0.74 to 0.92 MBq, iv after 72 hrs; assay type: ADME, organism-based; outline: as §3
Compound,Ratio [1],Drug uptake (Liver [2]),Drug uptake (Lung [3]),Drug uptake [4],Drug uptake [5],Drug uptake [6],Drug uptake (Liver [7]),Drug uptake (Brain [8]),Drug uptake [9],Drug uptake (Lung [10]),Drug uptake (Lung [11]),Drug uptake (Liver [12]),Drug uptake [13],Ratio [14],Drug uptake [15],Ratio [18],Drug uptake [19],Drug uptake (Spleen [20]),Ratio [22],Drug uptake (Brain [23]),other results
CCN(CC)CCNC(=O)c1ccc2cncc([125I])c2n1.Cl.Cl,5.92,2.27 % ID/g,1.26 % ID/g,2.13 % ID/g,47.65 % ID/g,32.83 % ID/g,3.92 % ID/g,0.35 % ID/g,23.2 % ID/g,2.36 % ID/g,1.87 % ID/g,1.49 % ID/g,43.48 % ID/g,7.69,28.67 % ID/g,7.41,9.76 % ID/g,5.38 % ID/g,32.18,,Drug uptake (Thyroid gland [16]): 20.16 % ID/g; Drug uptake [17]: 0.82 % ID/g; Drug uptake [21]: 41.51 % ID/g
CCN(CC)CCNC(=O)c1ccc([125I])nc1.Cl.Cl,3.01,3.01 % ID/g,3.21 % ID/g,,4.94 % ID/g,13.44 % ID/g,5.14 % ID/g,0.64 % ID/g,15.5 % ID/g,7.59 % ID/g,3.96 % ID/g,2.09 % ID/g,2.98 % ID/g,3.33,4.9 % ID/g,2.34,42.71 % ID/g,5.44 % ID/g,42.14,0.22 % ID/g,Drug uptake (Thyroid gland [24]): 178.8 % ID/g; Drug uptake (Brain [25]): 0.12 % ID/g; Drug uptake (Thyroid gland [16]): 25.29 % ID/g; Drug uptake (Pancreas [26]): 2.27 % ID/g; Drug uptake (Pancreas [27]): 2.53 % ID/g; Drug uptake [21]: 6.78 % ID/g; Ratio [28]: 58.08
CCN(CC)CCNC(=O)c1cnc2cc([125I])ccc2n1.Cl.Cl,1.29,8.87 % ID/g,4.46 % ID/g,2.23 % ID/g,17.45 % ID/g,15.22 % ID/g,13.18 % ID/g,2.34 % ID/g,17 % ID/g,7.83 % ID/g,5.68 % ID/g,7.53 % ID/g,,5.4,33.38 % ID/g,4.87,20.33 % ID/g,14.21 % ID/g,26.87,1.03 % ID/g,Drug uptake (Liver [29]): 1.49 % ID/g
CCN(CC)CCNC(=O)c1ccc2cc([125I])ccc2n1.Cl.Cl,1.8,8.89 % ID/g,5.32 % ID/g,,20.65 % ID/g,15.78 % ID/g,10.92 % ID/g,1.96 % ID/g,19.6 % ID/g,9.41 % ID/g,5.58 % ID/g,7.11 % ID/g,23.36 % ID/g,2.42,,4.54,34.72 % ID/g,11.56 % ID/g,30.54,0.83 % ID/g,Drug uptake (Lung [30]): 0.53 % ID/g; Drug uptake (Spleen [31]): 2.66 % ID/g; Ratio [32]: 22.89; Drug uptake (Liver [29]): 2.25 % ID/g; Drug uptake (Brain [25]): 0.37 % ID/g; Drug uptake [17]: 1.45 % ID/g; Drug uptake (Kidney): 0.34 % ID/g; Drug uptake (Pancreas [27]): 6.17 % ID/g; Drug uptake (Spleen [33]): 1.85 % ID/g; Ratio [28]: 46.51
